Measurements taken from the EternaBench riboswitch data.

Tests used:
[1] = tested on: MS2 coat protein; assay: apparent Kd, MS2 coat protein; higher = weaker binding; RNA-MaP array; theophylline 2 mM where present
How it was run: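 Stalled E. coli RNA polymerase transcribed each design on Illumina sequencing-chip clusters. The clusters were titrated with SNAP-549-labelled MS2 coat protein, starting at 0.7 or 1.5 nM and doubling up to 3 µM, first without ligand and then with constant ligand, in 100 mM Tris-HCl pH 7.5, 80 mM KCl, 4 mM MgCl2, BSA, DTT, yeast tRNA and Tween-20. Green signal was normalised to red-channel RNA signal and to the control-cluster median Fmax. The apparent Kd is the median of filtered binding-curve fits made for each cluster.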

[2] = tested on: MS2 coat protein; assay: apparent Kd, MS2 coat protein; higher = weaker binding; RNA-MaP array
How it was run: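 With or without input ligand, designed RNAs transcribed on an Illumina sequencing chip from sequenced DNA templates were incubated at room temperature with fluorescently labeled MS2 coat protein at 1.5 nM to 3 μM. The buffer was Tris-HCl pH 7.5 with KCl, MgCl2, BSA, DTT, tRNA and Tween20, and incubation ran 0.8–1.5 h at the lowest and 10–20 min at the highest concentrations. Apparent Kd is reported as the median of fits to binding curves from individual clusters. Designs measured on fewer than 10 clusters are not included.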

[3] = designed as: ON switch for theophylline, no ligand
[4] = ligand present: theophylline, designed as: ON switch for theophylline
[5] = designed as: OFF switch for theophylline, no ligand
[6] = ligand present: theophylline, designed as: OFF switch for theophylline
[7] = designed as: ON switch for flavin mononucleotide, no ligand
[8] = ligand present: flavin mononucleotide, designed as: ON switch for flavin mononucleotide
[9] = designed as: OFF switch for flavin mononucleotide, no ligand
[10] = ligand present: flavin mononucleotide, designed as: OFF switch for flavin mononucleotide

Q: With “UGCACCAUAAUCAUGUUGGUGCUAGGUGAUACCAGCAUCGAAAGAUGCCCUUGGCAGCACCAACAUGAGGAUCACCCAUGUAAUA” as the sequence, how does the “apparent Kd” value [1, 3] read?
A: 130 nM

Q: What about the “apparent Kd” value [1, 4] of the same sequence?
A: 99.8 nM

Q: For “AAUAACAUGAGGAUCACCCAUGUAAAAGAUACCAGAUGCAUGAUGAUCCCUUGGCAGCUUAAAACGCGAUUGGAAACAAUCGCGA”, which “apparent Kd” value [1, 3] is on record?
A: 31.2 nM

Q: What about the “apparent Kd” value [1, 4] of the same sequence?
A: 126 nM

Q: For “CUGCCAUGCAGAGAUACCAGUGCGCUCAGCACAUGAGGAUCACCCAUGUCGGCUGCCGAUCACCCUUGGCAGCUCUGCAUGGCAG”, which “apparent Kd” value [1, 3] is on record?
A: 11.4 nM

Q: What about the “apparent Kd” value [1, 4] of the same sequence?
A: 9.11 nM

Q: What does the source list for “AUAAAUAUAACCGAUACCAGCCUUAUACAUGAGGAUCACCCAUGUUAUGCUUCCUUUUUUGGCCCUUGGCAGCGGAAAUGGGUAA”?
A: apparent Kd [1, 3]: 81.7 nM; apparent Kd [1, 4]: 36.2 nM

Q: How did the “apparent Kd” value [1, 3] turn out when “ACAUGAGGAUCACCCAUGUCACGGCACGAUACCAGCUGAUCCGGUGGCCCUUGGCAGCGUGACGUUUGGUCCCGCGGAUGACACG” was run?
A: 134 nM

Q: What about the “apparent Kd” value [1, 4] of the same sequence?
A: 43 nM

Q: “ACAUGAGGAUCACCCAUGUGCCGUCUUGAUACCAGACGCGAAGUAGUCCCUUGGCAGCAAAUACGUGAGGGUCGCGCAUGUGUAA” was tested. Which “apparent Kd” value [1, 5] did it give?
A: 24.1 nM

Q: And the “apparent Kd” value [1, 6]?
A: 34.7 nM

Q: How did the “apparent Kd” value [1, 5] turn out when “GAGCUGAUGUAGAGAAUAAAUAUAAGAGAUACCAGUACAGAAAUGUACCCUUGGCAGCUCAACUUUACAUGAGGAUCACCCAUGU” was run?
A: 13.9 nM

Q: And the “apparent Kd” value [1, 6]?
A: 18.8 nM

Q: What does the source list for “AAACGUUGCUGCGAUACCAGACAUGAGGAUCACCCAUGUACCAAGGUACGAAUAUAACAUGUCCCUUGGCAGCGCAGCAACGAAA”?
A: apparent Kd [1, 5]: 12.6 nM; apparent Kd [1, 6]: 279 nM

Q: For “AUUAUCAUGGUCAUAUAUAUAUCGUCAGAUACCAGACUAGAUAUAGUCCCUUGGCAGCUGUUACAUGAGGAUCACCCAUGUUAUA”, which “apparent Kd” value [1, 5] is on record?
A: 138 nM

Q: And the “apparent Kd” value [1, 6]?
A: 47.8 nM

Q: What does the source list for “AUCGCACCUGGUGAUACCAGCGUUUGCUCGCGACAUGAGGAUCACCCAUGUGGCCAGUGAUGCCCUUGGCAGCAUGGUCGGUGCA”?
A: apparent Kd [1, 3]: 317 nM; apparent Kd [1, 4]: 45.4 nM

Q: With “AGAAUAACACAUGAGGAUCACCCAUGUGAUACCAGCUAGGAAACUAGCCCUUGGCAGCACAUAAGGUGAUCCAGCUGCCAAGAAU” as the sequence, how does the “apparent Kd” value [1, 5] read?
A: 137 nM

Q: What about the “apparent Kd” value [1, 6] of the same sequence?
A: 74.9 nM

Q: How did the “apparent Kd” value [1, 3] turn out when “UUACAUGAGGAUCACCCAUGUCAUAAUGAUACCAGAUAGUUAAUGAUCCCUUGGCAGCAUAAUACCUAGACAUUUAAGUCAUAGG” was run?
A: 83.1 nM

Q: And the “apparent Kd” value [1, 4]?
A: 41 nM

Q: Which results are given for “GCACCAGGUACGGAUACCAGCUGCCAGAGAUACAUGAGGAUCACCCAUGUGACCUGAUUUAGCCCUUGGCAGCUGUACCUGGUGC”?
A: apparent Kd [1, 3]: 466 nM; apparent Kd [1, 4]: 35.7 nM

Q: How did the “apparent Kd” value [1, 3] turn out when “GGUGGCGUGACGGAUACCAGCCACCGCCGCAAGGCCACAUGAGGAUCACCCAUGUUGGGUGGCCCUUGGCAGCUGUCGUGCGGCG” was run?
A: 157 nM

Q: And the “apparent Kd” value [1, 4]?
A: 281 nM

Q: How did the “apparent Kd” value [1, 3] turn out when “UCUUUCUAUGUAGAUACCAGCAUGUUAUAUUUCUAAUGACAUGAGGAUCACCCAUGUAAAUGCCCUUGGCAGCUACAUUUUCUUU” was run?
A: 23.1 nM

Q: What about the “apparent Kd” value [1, 4] of the same sequence?
A: 16 nM

Q: “UGUUUGGUGCGCGAGUGUUGGAUAAUUGAUACCAGUGUAGAUGUGCGCCCUUGGCAGCGAAUCCUAACAUGAGGAUCACCCAUGU” was tested. Which “apparent Kd” value [1, 3] did it give?
A: 43.8 nM

Q: What about the “apparent Kd” value [1, 4] of the same sequence?
A: 57.1 nM

Q: What does the source list for “CAUACUUUAGUAUGACGUGUGGGCAGUGAUACCAGAUACGAAAGUAUCCCUUGGCAGCACAACAUGAGGAUCACCCAUGUAAUUA”?
A: apparent Kd [1, 3]: 20.5 nM; apparent Kd [1, 4]: 31.3 nM

Q: Which results are given for “AUGUCGUUGAAUACAGCGGCAUGGAGUGAUACCAGAAUGAUCAAAUUCCCUUGGCAGCAUGACAUGAGGAUCACCCAUGUUCGAU”?
A: apparent Kd [1, 3]: 111 nM; apparent Kd [1, 4]: 104 nM

Q: “AGCGACAUGCGUGAUACCAGCUACAUGAGGAUCACCCAUGUACGUAGGAAACUACUGUGUAGCCCUUGGCAGCAUAGUGCAUGUC” was tested. Which “apparent Kd” value [1, 5] did it give?
A: 12.6 nM

Q: And the “apparent Kd” value [1, 6]?
A: 57.1 nM

Q: “GGGUGCGGGAUAGAUACCAGUGCCUUAAAAUAGGCACAUGAGGAUCACCCAUGUACCGGGCGCCCUUGGCAGCUAGUACCAUCCA” was tested. Which “apparent Kd” value [1, 3] did it give?
A: 127 nM

Q: What about the “apparent Kd” value [1, 4] of the same sequence?
A: 181 nM

Q: For “CAUUAAGUAACUGAUACCAGUGUACUGACAUGAGGAUCACCCAUGUUGGGUUUUGUUGUACACCCUUGGCAGCAGAAUCUUAAUG”, which “apparent Kd” value [1, 5] is on record?
A: 68.7 nM

Q: What about the “apparent Kd” value [1, 6] of the same sequence?
A: 95.5 nM

Q: Which results are given for “ACACGAGGAUCACCCGUGUCAUGUGGUGAUACCAGUUUACAUGAGAACCCUUGGCAGCAUAACAACAUGAGGAUCACCCAUGUCA”?
A: apparent Kd [1, 3]: 32.3 nM; apparent Kd [1, 4]: 41.7 nM

Q: “GAUGAACUAUUUGAUACCAGACUACAUGAGGAUCACCCAUGUGUGUUAAUUUUUCAGUCAGUCCCUUGGCAGCAAAUAGUUUAUC” was tested. Which “apparent Kd” value [1, 5] did it give?
A: 61.2 nM

Q: What about the “apparent Kd” value [1, 6] of the same sequence?
A: 146 nM

Q: Which results are given for “GGUGAUCCGUGCUGCCGGAUCAUCGGUGAUACCAGCAUCGAAAGAUGCCCUUGGCAGCACCAACAUGAGGAUCACCCAUGUAAUA”?
A: apparent Kd [1, 3]: 206 nM; apparent Kd [1, 4]: 73.4 nM

Q: Which “apparent Kd” value [1, 5] does the source give for “CGGUACAUGAGGAUCACCCAUGUGUCGGAUACCAGAGAGCCGUCUCUCCCUUGGCAGCUGGUUUUACAUGAGGAUCACCCAUGUG” here?
A: 13.6 nM

Q: And the “apparent Kd” value [1, 6]?
A: 20.1 nM

Q: What does the source list for “ACGACAUGAGGAUCACCCAUGUAAGGUGAUACCAGACGAAGUAAUGUCCCUUGGCAGCACACGCAUAGUUGCGAUUAUUGUACGA”?
A: apparent Kd [1, 3]: 533 nM; apparent Kd [1, 4]: 137 nM

Q: Which results are given for “CAGACCCGGAAGAAGGAGGAGACAUAAACACGCCUAGGAUAUACGCCUGAAUAAACGUAAACAUGAGGAUCACCCAUGUCAAAC”?
A: apparent Kd [2, 7]: 9.5 nM; apparent Kd [2, 8]: 8.4 nM

Q: Which results are given for “CGUUCAGAUCAUGAUAACAUGAGGAUCACCCAUGUGGAAUAAUAGGAUAUGGAGAACAAAAUUAACCAGAAGGAUUAUAACAAA”?
A: apparent Kd [2, 7]: 70 nM; apparent Kd [2, 8]: 44.9 nM

Q: For “AAACCCAAAGUUAGGAUAUGCAUUGCCGGCCCUGUGCAGAAGGAACAUGAGGAUCACCCAUGUACUGGUGUUCG”, which “apparent Kd” value [2, 9] is on record?
A: 42.7 nM

Q: And the “apparent Kd” value [2, 10]?
A: 103 nM

Q: With “GAUCAUUUAGUGAGGAUAUGUCUCCUGCAAAGUCGACAGAAGGCACAUGAGGAUCACCCAUGUUCGCUUCGGAU” as the sequence, how does the “apparent Kd” value [2, 9] read?
A: 5 nM

Q: And the “apparent Kd” value [2, 10]?
A: 5.75 nM

Q: For “UGGGAGUGAGGAUAUGUAUAUCUCAGGGCCGAGGAGAUGAAACAGAAGGCACAUGAGGAUCACCCAUGUUAUGA”, which “apparent Kd” value [2, 9] is on record?
A: 25.3 nM

Q: What about the “apparent Kd” value [2, 10] of the same sequence?
A: 29.9 nM

Q: Which results are given for “UACCCUCGAGGAUAUUAGCUAGCGAACAUGAGGAUCACCCAUGUGCAUCUUCCCAGCCGUUAAGAAGGCGAUUACC”?
A: apparent Kd [2, 9]: 93.1 nM; apparent Kd [2, 10]: 79.2 nM

Q: Which results are given for “AAAACUUAUCAGAAGGAACGCACUCAACCGUUGUUAGGAUAUGAUCACCUAACAUGAGGAUCACCCAUGUUCACAGUAGGAGAC”?
A: apparent Kd [2, 7]: 130 nM; apparent Kd [2, 8]: 89.5 nM

Q: “GGGAUACAUGAGGAUCACCCAUGUCAGGAUAUCUUUUACCGGCACGACAAUCAUAUGAAGAGAAGGGACUAUAU” was tested. Which “apparent Kd” value [2, 9] did it give?
A: 35 nM

Q: What about the “apparent Kd” value [2, 10] of the same sequence?
A: 31.9 nM

Q: Which “apparent Kd” value [2, 9] does the source give for “ACCUGGUGUAAGAAGGAGCAGAUAUAACGGUCGCUAGGAUAUUACCCUUCAAAAUGGGAUCUCACAUGAGGAUCACCCAUGUUA” here?
A: 143 nM

Q: And the “apparent Kd” value [2, 10]?
A: 218 nM

Q: “UCGCUGUAAGAGAAGGGCUCUGCAUGAGCACAUGAGGAUCACCCAUGUAAGAUCCUAAAGUACGAGCAGGAUAUCUCCGAGUGG” was tested. Which “apparent Kd” value [2, 9] did it give?
A: 106 nM

Q: What about the “apparent Kd” value [2, 10] of the same sequence?
A: 77.3 nM

Q: For “GCAGGACAUGAGGAUCACCCAUGUGAGGGCAGAGGAGGAUAUAACUACCACUAUUGAUCGUUAGAAGGCCUAGAGG”, which “apparent Kd” value [2, 7] is on record?
A: 40 nM

Q: What about the “apparent Kd” value [2, 8] of the same sequence?
A: 26 nM

Q: Which results are given for “GACCGGUAUCCAGGAUAUGCAAUUAUUUACAUGAGGAUCACCCAUGUCGCAAGAGUAGGGGUGUAGCAGAAGGGGACAACAGCA”?
A: apparent Kd [2, 9]: 70.7 nM; apparent Kd [2, 10]: 62.7 nM

Q: What does the source list for “UUCAUUCGAACCAAGGAUAUGUGAUAAGUUACAUGAGGAUCACCCAUGUAUCAGUACAUCAACAGACAGAAGGUGGUGCAUAGUCA”?
A: apparent Kd [2, 7]: 7.14 nM; apparent Kd [2, 8]: 6.57 nM

Q: How did the “apparent Kd” value [2, 7] turn out when “UGCUUAAGACAGAAGGGCGUUCCGGAUGGUACCGCAGGAUAUGUCAACAUGAGGAUCACCCAUGUUACUAGCUAUGUUUCAAUU” was run?
A: 9.97 nM

Q: And the “apparent Kd” value [2, 8]?
A: 6.09 nM

Q: Which “apparent Kd” value [2, 9] does the source give for “GUACAGGAAGGAUAUACCAGGUAAGUUAAGUUUUCACAUUGACAUGAGGAUCACCCAUGUAGAAGGUCCCUAUA” here?
A: 36.7 nM

Q: And the “apparent Kd” value [2, 10]?
A: 31.7 nM
